According to ChEMBL document CHEMBL2407075, “Sulphonamido-quinoxalines: search for anticancer agent” (Eur J Med Chem, 2013):

Legend:
[1] = tested on: NCI-H23; assay: Growth inhibition of human NCI-H23 cells at 10 uM after 48 hrs by sulforhodamine B assay; format: functional; conditions: NCI-H23, 48 h, read-out: GI
Outline: (§1)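 Single-dose screen at 10 µM across the NCI 60 panel. Cells in RPMI 1640 with 5% FBS and 2 mM L-glutamine, plated at 5000–40,000/well and preincubated 24 h at 37 °C, 5% CO2. Drug in DMSO, 48 h exposure. Fixed with TCA, stained with SRB, A515 read. Percent growth is taken relative to untreated control, and inhibition is 100 minus growth.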

[2] = tested on: U-251; assay: Growth inhibition of human U251 cells at 10 uM after 48 hrs by sulforhodamine B assay; format: functional; conditions: U-251, 48 h, read-out: GI; outline: as §1
[3] = tested on: UO-31; assay: Growth inhibition of human UO31 cells at 10 uM after 48 hrs by sulforhodamine B assay; format: functional; conditions: UO-31, 48 h, read-out: GI; outline: as §1
[4] = tested on: NCI-H460; assay: Growth inhibition of human NCI-H460 cells at 10 uM after 48 hrs by sulforhodamine B assay; format: functional; conditions: NCI-H460, 48 h, read-out: GI; outline: as §1
[5] = tested on: IGROV-1; assay: Growth inhibition of human IGROV1 cells at 10 uM after 48 hrs by sulforhodamine B assay; format: functional; conditions: IGROV-1, 48 h, read-out: GI; outline: as §1
[6] = tested on: LOX IMVI; assay: Growth inhibition of human LOXIMVI cells at 10 uM after 48 hrs by sulforhodamine B assay; format: functional; conditions: read-out: GI; outline: as §1
[7] = tested on: SK-MEL-28; assay: Growth inhibition of human SK-MEL-28 cells at 10 uM after 48 hrs by sulforhodamine B assay; format: functional; conditions: SK-MEL-28, 48 h, read-out: GI; outline: as §1
[8] = tested on: HOP-62; assay: Growth inhibition of human HOP62 cells at 10 uM after 48 hrs by sulforhodamine B assay; format: functional; conditions: HOP-62, 48 h, read-out: GI
Outline: (§2)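 NCI-60 one-dose primary screen at a single 10 µM concentration. Cells in RPMI 1640 with 5% FBS, preincubated 24 h at 37 °C, 5% CO2. Drug exposure 48 h, then TCA fixation, SRB staining and absorbance at 515 nm. Percent growth calculated against time-zero and untreated control wells, then converted to percent growth inhibition.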

[9] = tested on: NCI-H226; assay: Growth inhibition of human NCI-H226 cells at 10 uM after 48 hrs by sulforhodamine B assay; format: functional; conditions: NCI-H226, 48 h, read-out: GI; outline: as §1
[10] = tested on: KM12; assay: Growth inhibition of human KM12 cells at 10 uM after 48 hrs by sulforhodamine B assay; format: functional; conditions: KM12, 48 h, read-out: GI; outline: as §1
[11] = tested on: NCI-H322M; assay: Growth inhibition of human NCI-H322M cells at 10 uM after 48 hrs by sulforhodamine B assay; format: functional; conditions: read-out: GI; outline: as §1
[12] = tested on: CAKI-1; assay: Growth inhibition of human CAKI-1 cells at 10 uM after 48 hrs by sulforhodamine B assay; format: functional; conditions: CAKI-1, 48 h, read-out: GI
Outline: (§3)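 Single-dose NCI-60 prescreen at 10 µM for 48 h at 37 °C and 5% CO2, using cells grown in RPMI 1640 with 5% FBS and 2 mM glutamine. Protein was measured by SRB after TCA fixation: 10% final for adherent lines, 16% for suspension lines. Absorbance was read at 515 nm. Percent growth inhibition was obtained by subtracting percent growth from 100.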

[13] = tested on: ACHN; assay: Growth inhibition of human ACHN cells at 10 uM after 48 hrs by sulforhodamine B assay; format: functional; conditions: read-out: GI; outline: as §3
[14] = tested on: HCT-116; assay: Growth inhibition of human HCT116 cells at 10 uM after 48 hrs by sulforhodamine B assay; format: functional; conditions: HCT-116, 48 h, read-out: GI; outline: as §2
[15] = tested on: PC-3; assay: Growth inhibition of human PC3 cells at 10 uM after 48 hrs by sulforhodamine B assay; format: functional; conditions: PC-3, 48 h, read-out: GI; outline: as §1
[16] = tested on: SN12C; assay: Growth inhibition of human SN12C cells at 10 uM after 48 hrs by sulforhodamine B assay; format: functional; conditions: read-out: GI; outline: as §1
[17] = tested on: OVCAR-5; assay: Growth inhibition of human OVCAR5 cells at 10 uM after 48 hrs by sulforhodamine B assay; format: functional; conditions: OVCAR-5, 48 h, read-out: GI; outline: as §1
[18] = tested on: A549; assay: Growth inhibition of human A549/ATCC cells at 10 uM after 48 hrs by sulforhodamine B assay; format: functional; conditions: A549, 48 h, read-out: GI; outline: as §3
[19] = tested on: K562; assay: Growth inhibition of human K562 cells at 10 uM after 48 hrs by sulforhodamine B assay; format: functional; conditions: K562, 48 h, read-out: GI; outline: as §1
[20] = tested on: SK-MEL-2; assay: Growth inhibition of human SK-MEL-2 cells at 10 uM after 48 hrs by sulforhodamine B assay; format: functional; conditions: SK-MEL-2, 48 h, read-out: GI; outline: as §1
[21] = tested on: MDA-MB-435; assay: Growth inhibition of human MDA-MB-435 cells at 10 uM after 48 hrs by sulforhodamine B assay; format: functional; conditions: MDA-MB-435, 48 h, read-out: GI; outline: as §1
[22] = tested on: OVCAR-4; assay: Growth inhibition of human OVCAR4 cells at 10 uM after 48 hrs by sulforhodamine B assay; format: functional; conditions: OVCAR-4, 48 h, read-out: GI; outline: as §1
[23] = tested on: HL-60(TB); assay: Growth inhibition of human HL-60(TB) cells at 10 uM after 48 hrs by sulforhodamine B assay; format: functional; conditions: HL-60, 48 h, read-out: GI
Outline: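 Single-dose NCI-60 primary screen at 10 µM, 48 h exposure, SRB read-out. Growth percentage of treated versus untreated cells was recorded and given as percent inhibition by subtraction.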

[24] = Oral bioavailability in human; format: ADME, organism-based; conditions: in silico prediction
[25] = tested on: UACC-62; assay: Growth inhibition of human UACC62 cells at 10 uM after 48 hrs by sulforhodamine B assay; format: functional; conditions: UACC-62, 48 h, read-out: GI; outline: as §1
[26] = tested on: SF-268; assay: Growth inhibition of human SF268 cells at 10 uM after 48 hrs by sulforhodamine B assay; format: functional; conditions: SF-268, 48 h, read-out: GI; outline: as §1
[27] = Growth inhibition of human EKVX cells at 10 uM after 48 hrs by sulforhodamine B assay; format: functional; conditions: read-out: GI; outline: as §2
[28] = tested on: SNB-19; assay: Growth inhibition of human SNB19 cells at 10 uM after 48 hrs by sulforhodamine B assay; format: functional; conditions: SNB-19, 48 h, read-out: GI; outline: as §1
[29] = tested on: M14; assay: Growth inhibition of human M14 cells at 10 uM after 48 hrs by sulforhodamine B assay; format: functional; conditions: M14, 48 h, read-out: GI; outline: as §1
[30] = tested on: Malme-3M; assay: Growth inhibition of human MALME-3M cells at 10 uM after 48 hrs by sulforhodamine B assay; format: functional; conditions: read-out: GI; outline: as §1
[31] = tested on: SF-295; assay: Growth inhibition of human SF295 cells at 10 uM after 48 hrs by sulforhodamine B assay; format: functional; conditions: SF-295, 48 h, read-out: GI; outline: as §1
[32] = tested on: OVCAR-3; assay: Growth inhibition of human OVCAR3 cells at 10 uM after 48 hrs by sulforhodamine B assay; format: functional; conditions: OVCAR-3, 48 h, read-out: GI; outline: as §1
[33] = tested on: RPMI-8226; assay: Growth inhibition of human RPMI8226 cells at 10 uM after 48 hrs by sulforhodamine B assay; format: functional; conditions: RPMI-8226, 48 h, read-out: GI; outline: as §1
[34] = tested on: OVCAR-8; assay: Growth inhibition of human OVCAR8 cells at 10 uM after 48 hrs by sulforhodamine B assay; format: functional; conditions: OVCAR-8, 48 h, read-out: GI; outline: as §1

| SMILES | inhibition of growth at 10 µM [1] [%] | inhibition of growth at 10 µM [3] [%] | inhibition of growth at 10 µM [4] [%] | inhibition of growth at 10 µM [5] [%] | inhibition of growth at 10 µM [6] [%] | inhibition of growth at 10 µM [7] [%] | inhibition of growth at 10 µM [8] [%] | inhibition of growth at 10 µM [9] [%] | inhibition of growth at 10 µM [10] [%] | inhibition of growth at 10 µM [11] [%] | inhibition of growth at 10 µM [12] [%] | inhibition of growth at 10 µM [13] [%] | inhibition of growth at 10 µM [14] [%] | inhibition of growth at 10 µM [15] [%] | inhibition of growth at 10 µM [16] [%] | inhibition of growth at 10 µM [17] [%] | inhibition of growth at 10 µM [18] [%] | inhibition of growth at 10 µM [19] [%] | inhibition of growth at 10 µM [20] [%] | inhibition of growth at 10 µM [21] [%] | other results |
| --- | --- | --- | --- | --- | --- | --- | --- | --- | --- | --- | --- | --- | --- | --- | --- | --- | --- | --- | --- | --- | --- |
| O=S(=O)(Nc1ccccn1)c1ccc2nc(-c3ccccc3)c(-c3ccccc3)nc2c1 | 46.5 | 45.2 | 63.4 | 31.8 | 63.3 | 30.3 | 22.8 | -1.38 | 61.5 | 59.4 | 54.1 | 34.3 | 72.1 | 72.2 | 38.5 | 24.3 | 54.7 | 64.4 | 39.3 | 54.2 | inhibition of growth at 10 µM [2]: 56.5%; inhibition of growth at 10 µM [22]: 40.1%; inhibition of growth at 10 µM [23]: 80.7%; bioavailability [24]: 100%; inhibition of growth at 10 µM [25]: 41.1%; inhibition of growth at 10 µM [26]: 27.6%; inhibition of growth at 10 µM [27]: 80.8%; inhibition of growth at 10 µM [28]: 43.6%; inhibition of growth at 10 µM [29]: 62.8%; inhibition of growth at 10 µM [30]: 32.9%; inhibition of growth at 10 µM [31]: 76.8%; inhibition of growth at 10 µM [32]: 48.9%; inhibition of growth at 10 µM [33]: 89.9%; inhibition of growth at 10 µM [34]: 52.8% |
| COc1ccccc1NS(=O)(=O)c1ccc2nc(-c3ccccc3)c(-c3ccccc3)nc2c1 | 23 | 22.8 | 45.5 | 11.8 | 23.3 | 12.7 | 2.12 | 69.9 | 8.62 | 23.2 | 23.9 | 13.1 | 55.7 | 52.8 | 32.6 | 12.7 | 36.5 | 45.5 | 25 | 22.5 | inhibition of growth at 10 µM [22]: 30%; inhibition of growth at 10 µM [23]: 60.7%; bioavailability [24]: 100%; inhibition of growth at 10 µM [25]: 23.4%; inhibition of growth at 10 µM [26]: 23.8%; inhibition of growth at 10 µM [27]: 48.8%; inhibition of growth at 10 µM [28]: 41.9%; inhibition of growth at 10 µM [29]: 26%; inhibition of growth at 10 µM [30]: 1.87%; inhibition of growth at 10 µM [31]: 15.9%; inhibition of growth at 10 µM [32]: 13.5%; inhibition of growth at 10 µM [33]: 65.7%; inhibition of growth at 10 µM [34]: 24.1% |
| O=C(NS(=O)(=O)c1ccc2nc(-c3ccccc3)c(-c3ccccc3)nc2c1)c1ccccc1 | 19.6 | 15.2 | 32 | 16.5 | 20.5 | 7.63 | 2.87 | 62 | 21 | 20.9 | 7.22 | 11.8 | 36.7 | 41.9 | 17.4 | 8.43 | 21.1 | 45.8 | 15.8 | 12.9 | inhibition of growth at 10 µM [2]: 21.6%; inhibition of growth at 10 µM [22]: 16.5%; inhibition of growth at 10 µM [23]: 49.4%; bioavailability [24]: 100%; inhibition of growth at 10 µM [25]: 19.6%; inhibition of growth at 10 µM [26]: 6.89%; inhibition of growth at 10 µM [27]: 26.5%; inhibition of growth at 10 µM [28]: 22%; inhibition of growth at 10 µM [29]: 2.45%; inhibition of growth at 10 µM [30]: 7.67%; inhibition of growth at 10 µM [31]: 21%; inhibition of growth at 10 µM [32]: 19.2%; inhibition of growth at 10 µM [33]: 58.5%; inhibition of growth at 10 µM [34]: 8.02% |
